From PMC3073091 (Chromatographia, 2011)

Assays:
[1] = stability of DL76 in rat serum QC samples under storage and process conditions; format: in vitro ADME; conditions: bench top, post preparative, freeze/thaw, long term
[2] = target: human H3 receptor; conditions: read-out: hKi; human H3 receptor stably expressed in CHO-K1 cells; preliminary pharmacological studies; cited from earlier work
[3] = pilot pharmacokinetic study in rats after intravenous administration; format: in vivo, rat
In short: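 Male Wistar rats (13–15 weeks, 200–220 g) were fasted overnight with free water access. They received 3 mg kg−1 i.v. in 0.9% saline. Under thiopental (70 mg kg−1), blood was taken by decapitation at 5, 10, 30, 60, 120 and 240 min (n = 5 per time). Serum was stored at −30 °C, then 100 µL was extracted into ethyl acetate with internal standard for LC–MS–MS. Non-compartmental analysis used mean concentrations: t1/2 = 0.693/λz, Cl = dose/AUC0-inf, Vss = D·AUMC/AUC².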

[4] = male, Wistar, rat, serum, iv, 3 mg/kg

Structure (SMILES): CC(C)(C)c1ccc(OCCCN2CCCCC2)cc1 [DL76, 1-[3-(4-tert-butylphenoxy)propyl]piperidine]
- stability in rat serum (all storage and process tests) [1]: good stability
- Ki [2]: 0.022 ± 0.003 µM
- clearance [3, 4]: 217 mL/min/kg
- half-life [3, 4]: 1.41 h
- serum concentration of DL76 in a representative rat serum sample ([3]; rat serum after i.v. 3 mg kg^−1, time not stated): 67.82 ng/mL
